Laboratory results published in ChEMBL document CHEMBL5653631, “A Potent and Selective ULK1 Inhibitor Suppresses Autophagy and Sensitizes Cancer Cells to Nutrient Stress” (iScience, 2018).

Legend:
[1] = target: T1, Serine/threonine-protein kinase BRSK1 (Homo sapiens) (UniProt Q8TDC3); test: Inhibition of human recombinant BRSK1 at 40 nM in presence of ATP by radiometric assay relative to control
T1 sequence (whole entry): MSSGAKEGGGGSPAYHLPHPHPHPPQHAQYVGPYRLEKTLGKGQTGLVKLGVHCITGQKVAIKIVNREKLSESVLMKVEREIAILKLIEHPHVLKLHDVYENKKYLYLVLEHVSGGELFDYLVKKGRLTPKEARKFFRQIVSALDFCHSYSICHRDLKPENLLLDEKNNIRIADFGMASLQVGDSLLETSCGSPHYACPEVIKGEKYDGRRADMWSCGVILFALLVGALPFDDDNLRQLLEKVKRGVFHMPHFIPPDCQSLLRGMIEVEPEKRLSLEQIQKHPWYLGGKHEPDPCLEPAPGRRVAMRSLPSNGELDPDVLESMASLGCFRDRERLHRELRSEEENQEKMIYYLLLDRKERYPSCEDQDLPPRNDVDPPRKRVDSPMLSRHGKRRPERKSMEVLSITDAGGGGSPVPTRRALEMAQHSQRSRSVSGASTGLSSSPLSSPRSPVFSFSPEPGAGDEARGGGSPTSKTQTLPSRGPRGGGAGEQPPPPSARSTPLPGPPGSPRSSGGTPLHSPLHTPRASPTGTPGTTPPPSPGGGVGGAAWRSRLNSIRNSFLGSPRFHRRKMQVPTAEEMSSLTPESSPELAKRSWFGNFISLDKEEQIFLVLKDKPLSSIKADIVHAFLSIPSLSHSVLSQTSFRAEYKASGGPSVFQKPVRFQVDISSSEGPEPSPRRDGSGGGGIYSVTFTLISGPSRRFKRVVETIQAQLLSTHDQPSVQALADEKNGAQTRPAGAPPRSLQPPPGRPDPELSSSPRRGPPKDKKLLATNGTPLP
Summary of the method: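 Recombinant human kinase panel (327 kinases) run as radiometric activity assays, each kinase in duplicate at one compound concentration. Activity remaining expressed relative to vehicle control; percent inhibition taken as 100% minus % activity remaining.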

[2] = target: Insulin-like growth factor 1 receptor (Homo sapiens) (UniProt P08069); test: Inhibition of human recombinant IGF1R at 40 nM in presence of ATP by radiometric assay relative to control
[3] = target: NT-3 growth factor receptor (Homo sapiens) (UniProt Q16288); test: Inhibition of human recombinant TRKC at 40 nM in presence of ATP by radiometric assay relative to control
[4] = target: Macrophage colony-stimulating factor 1 receptor (Homo sapiens) (UniProt P07333); test: Inhibition of human recombinant FMS at 40 nM related to control ULK1
[5] = target: Insulin receptor-related protein (Homo sapiens) (UniProt P14616); test: Inhibition of human recombinant IRR at 40 nM related to control ULK1
[6] = target: MAP kinase-activated protein kinase 2 (Homo sapiens) (UniProt P49137); test: Inhibition of human recombinant MAPKAPK2 at 40 nM related to control ULK1
[7] = target: Rho-associated protein kinase 1 (Homo sapiens) (UniProt Q13464); test: Inhibition of human recombinant ROCK1 at 40 nM related to control ULK1
[8] = target: Cyclin-dependent kinase 2 (Homo sapiens) (UniProt P24941); test: Inhibition of human recombinant CDK2 at 15 nM in presence of ATP by radiometric assay relative to control
[9] = target: T2, Rhodopsin kinase GRK1 (Homo sapiens) (UniProt Q15835); test: Inhibition of human recombinant RHOK at 15 nM in presence of ATP by radiometric assay relative to control
T2 sequence (whole entry): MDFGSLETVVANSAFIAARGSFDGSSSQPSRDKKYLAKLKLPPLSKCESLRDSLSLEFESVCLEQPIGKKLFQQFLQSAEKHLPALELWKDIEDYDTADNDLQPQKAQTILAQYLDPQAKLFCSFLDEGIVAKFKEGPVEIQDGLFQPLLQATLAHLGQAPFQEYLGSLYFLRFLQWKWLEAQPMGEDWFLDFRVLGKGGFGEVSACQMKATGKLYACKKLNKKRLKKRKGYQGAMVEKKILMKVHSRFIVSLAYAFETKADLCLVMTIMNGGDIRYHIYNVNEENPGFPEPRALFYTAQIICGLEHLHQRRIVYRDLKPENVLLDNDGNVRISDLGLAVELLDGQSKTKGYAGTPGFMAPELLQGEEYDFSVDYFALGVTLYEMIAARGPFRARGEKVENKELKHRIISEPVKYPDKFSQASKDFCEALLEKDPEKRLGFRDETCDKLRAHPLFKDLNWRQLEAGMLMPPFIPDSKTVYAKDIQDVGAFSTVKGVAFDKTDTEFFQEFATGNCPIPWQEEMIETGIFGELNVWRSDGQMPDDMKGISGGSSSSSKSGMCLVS

[10] = target: Epithelial discoidin domain-containing receptor 1 (Homo sapiens) (UniProt Q08345); test: Inhibition of human recombinant DDR1 at 15 nM related to control ULK1
[11] = target: [Pyruvate dehydrogenase (acetyl-transferring)] kinase isozyme 4, mitochondrial (Homo sapiens) (UniProt Q16654); test: Inhibition of human recombinant PDHK4 at 15 nM related to control ULK1
[12] = target: T3, Interleukin-1 receptor-associated kinase 4 (Homo sapiens) (UniProt Q9NWZ3); test: Inhibition of human recombinant IRAK4 at 500 nM in presence of ATP by radiometric assay relative to control
T3 sequence (whole entry): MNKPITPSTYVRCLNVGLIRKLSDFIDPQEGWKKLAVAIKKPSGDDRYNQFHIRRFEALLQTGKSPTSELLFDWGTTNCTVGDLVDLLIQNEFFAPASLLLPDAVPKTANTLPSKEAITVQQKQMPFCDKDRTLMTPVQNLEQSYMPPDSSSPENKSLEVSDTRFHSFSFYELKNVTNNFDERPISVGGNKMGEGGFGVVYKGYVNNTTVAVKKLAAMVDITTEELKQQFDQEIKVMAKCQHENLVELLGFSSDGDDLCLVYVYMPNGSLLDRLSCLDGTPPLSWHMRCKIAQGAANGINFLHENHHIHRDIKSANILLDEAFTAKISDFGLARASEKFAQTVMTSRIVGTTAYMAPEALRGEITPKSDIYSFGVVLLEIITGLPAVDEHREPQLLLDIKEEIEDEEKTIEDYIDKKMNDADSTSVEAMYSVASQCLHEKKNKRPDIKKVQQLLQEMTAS

[13] = target: Serine/threonine-protein kinase MARK2 (Homo sapiens) (UniProt Q7KZI7); test: Inhibition of human recombinant MARK2 at 500 nM in presence of ATP by radiometric assay relative to control
[14] = target: Tyrosine-protein kinase receptor UFO (Homo sapiens) (UniProt P30530); test: Inhibition of human recombinant AXL at 500 nM related to control ULK1
Summary of the method: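 Panel of 327 recombinant human kinases, each assayed in vitro by radiometric activity assay in duplicate at a single inhibitor concentration per compound, chosen with reference to its ULK1 inhibition. Activity remaining was expressed as percent of vehicle control, and percent inhibition was calculated as 100 minus percent activity remaining.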

Sequence of Macrophage colony-stimulating factor 1 receptor (Homo sapiens) (P07333 whole entry): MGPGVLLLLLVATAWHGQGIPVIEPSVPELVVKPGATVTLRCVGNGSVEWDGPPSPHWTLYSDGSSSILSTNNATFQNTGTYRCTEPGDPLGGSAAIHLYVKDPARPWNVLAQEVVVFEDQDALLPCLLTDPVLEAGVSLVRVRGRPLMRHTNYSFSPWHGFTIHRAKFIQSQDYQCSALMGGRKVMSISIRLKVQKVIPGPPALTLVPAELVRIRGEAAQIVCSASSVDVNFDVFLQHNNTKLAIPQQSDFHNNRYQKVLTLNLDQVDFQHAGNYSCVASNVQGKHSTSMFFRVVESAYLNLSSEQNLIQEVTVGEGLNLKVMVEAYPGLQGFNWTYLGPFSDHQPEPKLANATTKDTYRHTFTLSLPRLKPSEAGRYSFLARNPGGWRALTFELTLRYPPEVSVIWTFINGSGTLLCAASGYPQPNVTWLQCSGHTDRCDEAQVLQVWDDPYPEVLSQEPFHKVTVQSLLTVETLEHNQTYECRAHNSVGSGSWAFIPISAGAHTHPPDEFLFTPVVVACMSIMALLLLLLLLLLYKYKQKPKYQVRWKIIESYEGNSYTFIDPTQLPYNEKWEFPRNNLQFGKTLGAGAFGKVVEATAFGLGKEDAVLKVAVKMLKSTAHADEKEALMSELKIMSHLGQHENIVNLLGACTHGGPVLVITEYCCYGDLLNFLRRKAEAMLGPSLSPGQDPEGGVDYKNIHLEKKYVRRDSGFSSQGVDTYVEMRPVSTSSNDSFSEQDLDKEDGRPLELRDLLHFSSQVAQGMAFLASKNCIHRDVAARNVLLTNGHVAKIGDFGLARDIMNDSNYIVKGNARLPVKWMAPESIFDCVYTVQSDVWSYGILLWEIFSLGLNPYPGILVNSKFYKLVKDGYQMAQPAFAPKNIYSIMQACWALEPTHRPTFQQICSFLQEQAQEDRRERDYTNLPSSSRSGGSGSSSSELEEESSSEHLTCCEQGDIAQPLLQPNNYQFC
Sequence of Insulin receptor-related protein (Homo sapiens) (P14616 27-742 limits assumed): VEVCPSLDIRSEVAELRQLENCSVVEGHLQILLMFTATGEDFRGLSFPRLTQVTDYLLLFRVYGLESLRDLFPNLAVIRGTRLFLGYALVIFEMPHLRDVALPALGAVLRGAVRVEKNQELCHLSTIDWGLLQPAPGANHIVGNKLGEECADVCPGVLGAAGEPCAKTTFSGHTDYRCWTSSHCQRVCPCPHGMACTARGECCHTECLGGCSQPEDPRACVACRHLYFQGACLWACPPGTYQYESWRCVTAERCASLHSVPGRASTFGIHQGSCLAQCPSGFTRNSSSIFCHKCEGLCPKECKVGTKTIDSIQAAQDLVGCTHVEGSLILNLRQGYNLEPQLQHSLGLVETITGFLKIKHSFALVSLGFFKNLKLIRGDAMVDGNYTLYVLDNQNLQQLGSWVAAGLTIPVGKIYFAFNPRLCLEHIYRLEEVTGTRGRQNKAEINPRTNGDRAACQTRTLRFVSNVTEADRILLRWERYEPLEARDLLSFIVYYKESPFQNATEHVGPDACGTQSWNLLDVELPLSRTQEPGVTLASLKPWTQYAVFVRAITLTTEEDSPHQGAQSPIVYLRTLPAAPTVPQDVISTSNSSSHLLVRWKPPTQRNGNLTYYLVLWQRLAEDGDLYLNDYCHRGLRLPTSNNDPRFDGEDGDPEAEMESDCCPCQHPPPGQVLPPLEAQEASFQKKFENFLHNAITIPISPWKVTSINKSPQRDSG
Sequence of Insulin receptor-related protein (Homo sapiens) (P14616 747-1297 limits assumed): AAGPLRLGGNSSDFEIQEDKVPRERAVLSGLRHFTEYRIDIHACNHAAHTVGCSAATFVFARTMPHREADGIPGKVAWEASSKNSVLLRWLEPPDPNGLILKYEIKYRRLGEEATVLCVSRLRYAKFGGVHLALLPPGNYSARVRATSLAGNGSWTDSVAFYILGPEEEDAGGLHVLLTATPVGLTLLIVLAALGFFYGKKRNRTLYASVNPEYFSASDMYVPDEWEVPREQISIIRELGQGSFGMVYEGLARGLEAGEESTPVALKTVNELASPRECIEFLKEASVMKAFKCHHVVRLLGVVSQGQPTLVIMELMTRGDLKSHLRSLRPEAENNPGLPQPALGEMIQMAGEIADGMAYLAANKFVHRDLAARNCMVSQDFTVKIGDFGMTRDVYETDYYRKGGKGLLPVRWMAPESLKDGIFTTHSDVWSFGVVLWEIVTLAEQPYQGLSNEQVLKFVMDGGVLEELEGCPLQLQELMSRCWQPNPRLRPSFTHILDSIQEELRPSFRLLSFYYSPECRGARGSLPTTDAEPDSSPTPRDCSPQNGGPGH
Sequence of MAP kinase-activated protein kinase 2 (Homo sapiens) (P49137 whole entry, looked up): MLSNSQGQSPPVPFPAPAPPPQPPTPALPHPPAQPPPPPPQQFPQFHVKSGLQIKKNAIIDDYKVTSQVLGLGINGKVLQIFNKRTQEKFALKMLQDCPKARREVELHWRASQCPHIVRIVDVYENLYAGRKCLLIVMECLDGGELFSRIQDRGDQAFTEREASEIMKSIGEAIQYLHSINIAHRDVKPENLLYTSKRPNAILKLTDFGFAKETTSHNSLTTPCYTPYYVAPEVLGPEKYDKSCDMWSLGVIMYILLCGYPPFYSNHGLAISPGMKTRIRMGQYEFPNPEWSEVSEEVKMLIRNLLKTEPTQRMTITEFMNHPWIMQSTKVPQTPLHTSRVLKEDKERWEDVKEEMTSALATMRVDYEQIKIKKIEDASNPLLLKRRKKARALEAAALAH
Sequence of Epithelial discoidin domain-containing receptor 1 (Homo sapiens) (Q08345 whole entry, the tested form may be a part): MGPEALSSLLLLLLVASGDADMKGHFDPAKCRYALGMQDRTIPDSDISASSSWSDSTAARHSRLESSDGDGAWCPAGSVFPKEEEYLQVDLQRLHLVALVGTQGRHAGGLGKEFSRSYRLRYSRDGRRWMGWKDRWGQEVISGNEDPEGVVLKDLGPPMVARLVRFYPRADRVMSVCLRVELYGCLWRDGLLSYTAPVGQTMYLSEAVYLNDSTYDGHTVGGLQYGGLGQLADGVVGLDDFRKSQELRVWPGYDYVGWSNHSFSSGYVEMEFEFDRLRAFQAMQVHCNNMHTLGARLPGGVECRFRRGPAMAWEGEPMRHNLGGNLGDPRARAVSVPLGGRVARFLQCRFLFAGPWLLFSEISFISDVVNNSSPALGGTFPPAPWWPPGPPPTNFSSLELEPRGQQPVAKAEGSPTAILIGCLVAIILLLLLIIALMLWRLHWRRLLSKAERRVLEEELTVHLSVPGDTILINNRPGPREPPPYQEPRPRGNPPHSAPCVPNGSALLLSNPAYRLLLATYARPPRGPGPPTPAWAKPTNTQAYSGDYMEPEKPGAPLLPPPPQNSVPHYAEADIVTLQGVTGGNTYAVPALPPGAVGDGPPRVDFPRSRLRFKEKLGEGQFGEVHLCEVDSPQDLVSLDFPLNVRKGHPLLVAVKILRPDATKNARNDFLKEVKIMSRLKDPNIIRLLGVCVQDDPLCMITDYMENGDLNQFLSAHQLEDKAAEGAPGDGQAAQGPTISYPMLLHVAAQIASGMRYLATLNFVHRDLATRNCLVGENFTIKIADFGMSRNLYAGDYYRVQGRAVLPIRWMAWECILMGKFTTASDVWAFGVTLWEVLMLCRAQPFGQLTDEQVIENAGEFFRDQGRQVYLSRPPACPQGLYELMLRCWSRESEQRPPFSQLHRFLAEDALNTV
Sequence of Serine/threonine-protein kinase MARK2 (Homo sapiens) (Q7KZI7 whole entry): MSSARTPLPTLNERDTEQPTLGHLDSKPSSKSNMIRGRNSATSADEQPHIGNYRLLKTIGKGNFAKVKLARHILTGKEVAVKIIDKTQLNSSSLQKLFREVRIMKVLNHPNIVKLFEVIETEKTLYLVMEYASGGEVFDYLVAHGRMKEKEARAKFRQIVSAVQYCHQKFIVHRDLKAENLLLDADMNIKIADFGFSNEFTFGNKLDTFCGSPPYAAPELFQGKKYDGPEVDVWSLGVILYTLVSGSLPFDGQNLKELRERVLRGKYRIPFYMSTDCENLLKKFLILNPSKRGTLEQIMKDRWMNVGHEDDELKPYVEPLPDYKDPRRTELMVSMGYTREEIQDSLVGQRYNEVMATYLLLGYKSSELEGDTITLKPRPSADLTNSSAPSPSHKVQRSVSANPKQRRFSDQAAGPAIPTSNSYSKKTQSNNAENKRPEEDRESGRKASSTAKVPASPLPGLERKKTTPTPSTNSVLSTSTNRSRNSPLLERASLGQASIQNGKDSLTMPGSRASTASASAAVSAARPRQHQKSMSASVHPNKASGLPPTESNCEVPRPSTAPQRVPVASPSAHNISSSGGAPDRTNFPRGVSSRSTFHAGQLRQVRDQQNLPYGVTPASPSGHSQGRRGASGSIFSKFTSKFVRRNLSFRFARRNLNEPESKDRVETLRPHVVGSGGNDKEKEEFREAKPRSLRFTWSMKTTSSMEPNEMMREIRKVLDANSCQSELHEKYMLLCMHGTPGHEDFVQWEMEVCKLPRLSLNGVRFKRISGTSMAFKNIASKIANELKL
Sequence of [Pyruvate dehydrogenase (acetyl-transferring)] kinase isozyme 4, mitochondrial (Homo sapiens) (Q16654 whole entry, looked up): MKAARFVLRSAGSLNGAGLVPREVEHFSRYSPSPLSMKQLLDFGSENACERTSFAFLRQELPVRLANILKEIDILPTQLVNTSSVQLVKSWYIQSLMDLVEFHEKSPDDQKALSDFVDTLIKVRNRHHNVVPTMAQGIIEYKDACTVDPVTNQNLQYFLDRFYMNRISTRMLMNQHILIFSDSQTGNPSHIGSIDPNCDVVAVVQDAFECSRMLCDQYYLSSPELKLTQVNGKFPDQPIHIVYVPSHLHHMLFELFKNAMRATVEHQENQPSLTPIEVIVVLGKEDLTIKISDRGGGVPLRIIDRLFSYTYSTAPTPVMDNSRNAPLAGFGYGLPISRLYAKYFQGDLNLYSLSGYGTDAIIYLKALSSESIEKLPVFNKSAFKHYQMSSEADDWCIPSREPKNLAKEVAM

O=C(N[C@@H](C1CC1)C(F)(F)F)c1cc(-c2cnn3cc(-c4ccc(F)cc4)cnc23)cs1
inhibition [1]: 2% | inhibition [2]: 0% | inhibition [3]: 0% | fold change (FC) [4]: 0.01 | fold change (FC) [5]: 0.03 | fold change (FC) [6]: 0 | fold change (FC) [7]: 0

CC(C)[C@H](NC(=O)c1cc(-c2cnn3cc(-c4ccc(OCCN5CCCCC5)cc4)cnc23)cs1)C(F)(F)F
inhibition [8]: 1% | inhibition [9]: 0% | fold change (FC) [10]: 0.89 | fold change (FC) [11]: 0.02

CNC(=O)c1ccccc1Oc1nc(Nc2cc(OC)c(OC)c(OC)c2)ncc1Br
inhibition [12]: 6% | inhibition [13]: 50% | fold change (FC) [14]: 0.07
